Legend:
[1] = molecular target: T1, ATP-dependent translocase ABCB1 (Homo sapiens, UniProt P08183); experiment: Ratio of rhodamine123 uptake in MDR1 transfected cells vs parental L5178Y cells at 30 uM; type: functional, cell-based; conditions: mouse
Outline: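 Fluorescence activity ratio at 30 µM compound. L5178Y parental and L5178YvMDR cells (2 × 10⁶/mL, serum-free McCoy's 5A) preincubated 10 min at room temperature with compound, then rhodamine 123 (5.2 µM final) added for 20 min at 37 °C. After two PBS washes, 1 × 10⁴ cells read by flow cytometry. Ratio calculated from uptake in treated versus untreated control cells. Mean of two determinations.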

[2] = molecular target: T1, ATP-dependent translocase ABCB1; experiment: Inhibition of P-glycoprotein
Outline: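 Rhodamine 123 uptake in L5178YvMDR mouse T-lymphoma cells and the parental line, 2 × 10⁶ cells/mL in serum-free McCoy's 5A. Compound preincubated 10 min at room temperature, then rhodamine 123 (5.2 µM final) added for 20 min at 37 °C. Cells washed twice in PBS and 1 × 10⁴ cells read by flow cytometry. IC50 taken from sigmoidal curve of fluorescence activity ratio versus concentration. Mean of two determinations.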

L5178Y = experiment: Cytotoxicity against mouse L5178Y cell line; type: functional, cell-based
Outline: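 MTT assay on L5178Y mouse T-lymphoma parental cells or the L5178YvMDR (mdr1-transfected) subline. Compound-treated cells cultured 48 h at 37 °C under 5% CO2. MTT added (0.5 mg/mL final) for another 4 h at 37 °C. Formazan dissolved in 10% SDS in 0.01 M HCl overnight, then absorbance read. Absorbance corrected for cell control and compound, IC50 taken from sigmoidal curve. Mean of two determinations.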

T1 sequence (P08183 whole entry): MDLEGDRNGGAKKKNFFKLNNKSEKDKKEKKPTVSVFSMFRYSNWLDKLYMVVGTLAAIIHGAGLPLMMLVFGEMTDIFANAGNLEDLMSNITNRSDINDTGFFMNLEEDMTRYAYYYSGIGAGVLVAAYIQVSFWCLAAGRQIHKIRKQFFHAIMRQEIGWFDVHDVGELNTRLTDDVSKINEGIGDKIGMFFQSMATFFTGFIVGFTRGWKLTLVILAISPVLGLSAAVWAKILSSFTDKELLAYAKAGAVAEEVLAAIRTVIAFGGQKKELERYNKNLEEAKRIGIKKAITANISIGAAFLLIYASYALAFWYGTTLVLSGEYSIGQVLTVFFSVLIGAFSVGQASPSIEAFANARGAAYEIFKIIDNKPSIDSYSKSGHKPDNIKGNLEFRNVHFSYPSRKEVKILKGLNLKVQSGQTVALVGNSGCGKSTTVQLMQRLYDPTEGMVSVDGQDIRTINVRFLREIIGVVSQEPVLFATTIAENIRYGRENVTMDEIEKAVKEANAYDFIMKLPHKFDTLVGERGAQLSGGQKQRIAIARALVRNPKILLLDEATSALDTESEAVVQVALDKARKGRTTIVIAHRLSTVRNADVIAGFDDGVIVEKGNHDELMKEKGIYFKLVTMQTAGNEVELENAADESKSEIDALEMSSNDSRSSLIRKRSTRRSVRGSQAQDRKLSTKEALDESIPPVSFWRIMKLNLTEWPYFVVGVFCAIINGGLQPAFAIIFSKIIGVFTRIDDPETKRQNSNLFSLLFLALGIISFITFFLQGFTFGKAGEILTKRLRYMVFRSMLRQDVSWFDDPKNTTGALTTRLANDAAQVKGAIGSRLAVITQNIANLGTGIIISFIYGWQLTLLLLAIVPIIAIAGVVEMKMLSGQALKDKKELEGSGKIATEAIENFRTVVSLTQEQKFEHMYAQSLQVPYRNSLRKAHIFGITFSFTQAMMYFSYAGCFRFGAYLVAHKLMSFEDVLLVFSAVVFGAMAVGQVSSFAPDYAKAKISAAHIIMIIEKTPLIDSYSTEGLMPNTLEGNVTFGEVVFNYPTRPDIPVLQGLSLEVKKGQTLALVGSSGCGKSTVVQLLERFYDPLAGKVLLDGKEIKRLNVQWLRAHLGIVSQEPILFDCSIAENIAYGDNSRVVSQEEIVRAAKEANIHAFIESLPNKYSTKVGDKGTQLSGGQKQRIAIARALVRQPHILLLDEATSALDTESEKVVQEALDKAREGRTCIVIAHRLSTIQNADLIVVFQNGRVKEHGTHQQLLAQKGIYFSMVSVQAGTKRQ

SMILES	Ratio [1]	IC50 [2] [µM]	IC50 (L5178Y) [µM]
COC(=O)N1C2C3C4N(C(=O)OC)C5C(C1[C@]5(CO)[C@H]3c1ccccc1)[C@@H](c1ccccc1)[C@@]24CO	21.6	3.8	
OC[C@]12C3C4C1N(Cc1ccccc1)C1C(C(N3Cc3ccccc3)[C@]1(CO)[C@H]4c1ccccc1)[C@H]2c1ccccc1	26.5	< 1	11.9
CN1C2C3C4N(C)C5C(C1[C@]5(CO)[C@H]3c1ccccc1)[C@@H](c1ccccc1)[C@@]24CO	34.3	17.6	7.1

Now from value to compound, other results behind:

Ratio [1]	IC50 [2] [µM]	SMILES	IC50 (L5178Y) [µM]
30.8	< 1	O=C(Oc1ccccc1)N1C2C3C4N(C(=O)Oc5ccccc5)C5C(C1[C@]5(CO)[C@H]3c1ccccc1)[C@@H](c1ccccc1)[C@@]24CO	12.7
33	6.1	CC(C)(C)OC(=O)N1C2C3C4N(C(=O)OC(C)(C)C)C5C(C1[C@]5(CO)[C@H]3c1ccccc1)[C@@H](c1ccccc1)[C@@]24CO	2.5

From ChEMBL document CHEMBL1147656, “Biological evaluation of bishydroxymethyl-substituted cage dimeric 1,4-dihydropyridines as a novel class of p-glycoprotein modulating agents in cancer cells” (J Med Chem, 2006)
